Results reported in ChEMBL document CHEMBL2177098, “Synthesis and evaluation of novel ¹⁸F labeled 2-pyridinylbenzoxazole and 2-pyridinylbenzothiazole derivatives as ligands for positron emission tomography (PET) imaging of β-amyloid plaques” (J Med Chem, 2012).
Activity calls are given as the source filed them. The rule behind the calls is not given here.

What was measured:
Mus musculus [1] = organism: Mus musculus; assay: Binding affinity to amyloid beta plaques in transgenic C57BL6 mouse hippocampus expressing APP Swedish mutant/PSEN1 at 370 KBq/100 ul after 1 hr by autoradiographic analysis; type: tissue-based; settings: tested as the 18F-labelled form
How it was run: (§1)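 Paraffin brain sections from 12-month-old Tg mice (C57BL6, APPswe/PSEN1) and age-matched controls, deparaffinized through xylene and graded ethanol, then PBS (0.2 M, pH 7.4) 30 min. Incubated with 18F tracer (370 KBq per 100 μL) 1 h at room temperature, washed in 40% EtOH, rinsed in water, then phosphor plate exposure 2 h. The same sections were afterwards stained with 0.125% thioflavin S in 10% EtOH for 3 min and washed in 40% EtOH.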

[2] = molecular target: Amyloid-beta precursor protein (Homo sapiens) (UniProt P05067); assay: Binding affinity to amyloid beta plaques in Alzheimer patient brain at 370 KBq/100 ul after 1 hr by autoradiographic analysis; settings: tested as the 18F-labelled form
Mus musculus [3] = organism: Mus musculus; assay: Binding affinity to amyloid beta plaques in transgenic C57BL6 mouse cortex expressing APP Swedish mutant/PSEN1 at 370 KBq/100 ul after 1 hr by autoradiographic analysis; settings: tested as the 18F-labelled form; how it was run: as §1
Mus musculus [4] = organism: Mus musculus; assay: Binding affinity to amyloid beta plaques in transgenic C57BL6 mouse hippocampus expressing APP Swedish mutant/PSEN1 at 370 KBq/100 ul after 1 hr by thioflavinS-staining method; type: tissue-based; settings: tested as the 18F-labelled form; how it was run: as §1
Mus musculus [5] = organism: Mus musculus; assay: Binding affinity to amyloid beta plaques in transgenic C57BL6 mouse cortex expressing APP Swedish mutant/PSEN1 at 370 KBq/100 ul after 1 hr by thioflavinS-staining method; settings: tested as the 18F-labelled form; how it was run: as §1
[6] = Displacement of [125I]-IMPY from amyloid beta (1 to 42) fibrils after 2 hrs by gamma-counting analysis
How it was run: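 Competition binding with aggregated Aβ1-42 fibrils and [125I]IMPY (60000−100000 cpm/100 μL) in 0.05% BSA (1 mL total); inhibitors 10⁻⁴−10^−8.5 M in ethanol. Incubated 37 °C for 2 h, then GF/B vacuum filtration with PBS (0.02 M, pH 7.4) washes and γ counting. Three repeats; IC50 converted to Ki by Cheng−Prusoff.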

Sequence of Amyloid-beta precursor protein (Homo sapiens) (P05067 whole entry): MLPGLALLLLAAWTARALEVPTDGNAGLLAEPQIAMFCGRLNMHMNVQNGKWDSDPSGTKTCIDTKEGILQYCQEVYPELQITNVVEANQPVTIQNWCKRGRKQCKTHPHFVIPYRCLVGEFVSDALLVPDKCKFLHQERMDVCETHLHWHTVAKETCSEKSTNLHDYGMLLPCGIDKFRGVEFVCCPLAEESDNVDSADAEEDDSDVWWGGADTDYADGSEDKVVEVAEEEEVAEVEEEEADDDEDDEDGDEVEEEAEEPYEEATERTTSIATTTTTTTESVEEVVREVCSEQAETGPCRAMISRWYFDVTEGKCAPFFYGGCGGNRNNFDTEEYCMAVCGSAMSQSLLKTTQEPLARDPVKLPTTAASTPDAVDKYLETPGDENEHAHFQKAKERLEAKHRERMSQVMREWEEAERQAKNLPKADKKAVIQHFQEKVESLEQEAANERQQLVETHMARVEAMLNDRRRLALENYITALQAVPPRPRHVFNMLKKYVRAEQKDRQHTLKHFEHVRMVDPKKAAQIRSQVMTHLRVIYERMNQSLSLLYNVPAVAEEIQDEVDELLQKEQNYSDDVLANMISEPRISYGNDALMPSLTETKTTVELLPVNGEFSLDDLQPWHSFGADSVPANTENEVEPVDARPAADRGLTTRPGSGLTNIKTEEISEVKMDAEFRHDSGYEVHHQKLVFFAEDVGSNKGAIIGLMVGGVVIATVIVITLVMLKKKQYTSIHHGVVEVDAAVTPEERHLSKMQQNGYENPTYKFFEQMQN

CNc1ccc(-c2nc3ccc(OCCF)cc3s2)cn1
Activity (Mus musculus [1]): Active
Activity [2]: Active
Activity (Mus musculus [3]): Active
Activity (Mus musculus [4]): Active
Activity (Mus musculus [5]): Active
Ki [6]: 10.1 nM

CNc1ccc(-c2nc3cc(OCCOCCOCCF)ccc3o2)cn1
Activity (Mus musculus [1]): Active
Activity [2]: Active
Activity (Mus musculus [3]): Active
Activity (Mus musculus [4]): Active
Activity (Mus musculus [5]): Active
Ki [6]: 76.9 nM
